Measured values collected from several papers.
Each line is one published result; the experiments were not run side by side.
Target: Mitogen-activated protein kinase kinase kinase 20 (MAP3K20, Homo sapiens, UniProt Q9NYL2)

O=C(Nc1cnn(-c2csc(C(=O)NC3COC3)c2)c1)Nc1ccccc1Cl
remaining activity (enzyme activity; inhibitor; 5 µM): 101%

CNC(=O)c1ccc(Nc2ncc(C(F)(F)F)c(NCc3nccnc3N(C)S(C)(=O)=O)n2)cc1
remaining binding (cell-free assay; competition with immobilised ligand; 0.1 µM): 100%

O=C(Nc1cnn(-c2csc(C(=O)NC3COC3)c2)c1)Nc1c(F)cccc1Cl
remaining activity (enzyme activity; inhibitor; 5 µM): 90.4%

Cn1c2c(Cl)c(Cl)ccc2c2cc(N)[nH]c(=O)c21
ΔTm (thermal stability; DSF; 10 µM): 0.6 °C

COc1cc(Cl)c(C(=O)N[C@@H](CN[C@H]2CC[C@@H](N)CC2)Cc2ccc(C#N)cc2)cc1-c1ccc(CN[C@H](C)c2ccc(C)cc2)o1
remaining activity (enzyme activity; inhibitor; 1 µM): 97%

CC1=C(C#N)C(c2ccc3c(c2)c(NC(=O)c2ccccc2C)nn3C)C(C#N)=C(C)N1
remaining binding (cell-free assay; competition with immobilised ligand; 1 µM): 100%

O=C1Nc2ccc(Cl)cc2C1=Cc1cc(Cl)c(O)c(Cl)c1
remaining signal (cell-free assay; 0.5 µM): 77.4%

N#CC1c2c([nH]c3c(Cl)c(Cl)ccc23)C(=O)NC12CCCCC2 (racemic)
ΔTm (thermal stability; DSF; 10 µM): -0.3 °C

CN(c1ccnc(CNc2nc(Nc3ccc4c(c3)CC(=O)N4)ncc2C(F)(F)F)n1)S(C)(=O)=O
remaining binding (cell-free assay; competition with immobilised ligand; 1 µM): 100%

COc1cc2nccc(Oc3ccc(NC(=O)c4c5n(n(-c6ccc(F)cc6)c4=O)CCCC5)cc3)c2cc1OC
inhibition (enzyme activity; inhibitor; 0.1 µM): -4%

COc1cc2c(N3CCN(C(=O)Nc4ccc(OC(C)C)cc4)CC3)ncnc2cc1OCCCN1CCCCC1
remaining signal (cell-free assay; 0.5 µM): 99.7%

CC1(C)NC(=O)c2[nH]c3c(Cl)c(Cl)ccc3c2C1C#N (centres unmarked)
ΔTm (thermal stability; DSF; 10 µM): 0.6 °C

CC(=O)N1CCC(c2ccc(C(=O)NC(=N)N)cc2C(F)(F)F)CC1
remaining binding (cell-free assay; competition with immobilised ligand; 1 µM): 100%

Cn1c2c(c3ccc(Cl)c(Cl)c31)C(C#N)C(C)(C)NC2=O (centres unmarked)
ΔTm (thermal stability; DSF; 10 µM): 0.4 °C

Cc1ccc(NC(=O)c2ccc(CN3CCN(C)CC3)cc2)cc1Nc1nc(-c2cccnc2)cs1
remaining signal (cell-free assay; 0.5 µM): 86.8%

CCC1(CC)NC(=O)c2c(c3ccc(Cl)c(Cl)c3n2C)C1C#N (centres unmarked)
ΔTm (thermal stability; DSF; 10 µM): 0 °C

COc1ccc2c(O[C@@H]3C[C@H]4C(=O)N[C@]5(C(=O)O)CC5/C=C\CCCCC[C@H](NC(=O)OC5CCCC5)C(=O)N4C3)cc(-c3csc(NC(=O)C(C)C)n3)nc2c1C (some centres unmarked)
remaining binding (cell-free assay; competition with immobilised ligand; 1 µM): 83%

CN1CC(Oc2cnc(C#N)cc2-c2ccn3nc(NC(=O)C4CC4)cc3c2)C1
inhibition (enzyme activity; inhibitor; 1 µM): 12%

CC(C)(O)[C@H]1CC[C@H](Nc2ccc3ncc(-c4cccc(C(F)(F)F)c4)n3n2)CC1
remaining activity (enzyme activity; inhibitor; 1 µM): 75.7%

CC(=O)c1c(NS(C)(=O)=O)c2cc(-c3ccc(Cl)cc3)c(-c3ccc(Cl)cc3Cl)nc2n(C)c1=O
remaining binding (cell-free assay; competition with immobilised ligand; 1 µM): 92%

CC(C)(C)c1nc2c(s1)c1nc(N)ncc1c1ccc(NS(=O)(=O)c3c(F)cccc3F)c(F)c12
remaining activity (enzyme activity; inhibitor; radiometric; 1 µM): 103%

COc1cc2ncnc(Nc3ccc(F)c(Cl)c3)c2cc1OCCCN1CCOCC1
remaining signal (cell-free assay; 0.5 µM): 96.2%

CCOc1cc(-c2nncn2C)ccc1Nc1ncc2cc(C)nc(NCC(C)(C)C)c2n1
inhibition (cell-free assay; TR-FRET; 1 µM): ≤ 15%

Cc1c(C(=O)O)cc(-c2ccc(C3CCNCC3)cc2)c2ccc(-c3ccc(C(F)(F)F)cc3)cc12
remaining binding (binding; competition with immobilised ligand; 1 µM): 100%

Cn1c2c(c3ccc(Cl)c(Cl)c31)C(C#N)C1(CCOCC1)NC2=O (centres unmarked)
ΔTm (thermal stability; DSF; 10 µM): 0.1 °C

COc1cccc2c(NCc3ccccc3)nc(-n3c(N)nc4ccccc43)nc12
inhibition (target engagement in cells; inhibitor; chemoproteomics; 20 mM): -3.3%
